Test results: ChEMBL document CHEMBL4823271, “Synthesis and structure-activity relationship of new chalcone linked 5-phenyl-3-isoxazolecarboxylic acid methyl esters potentially active against drug resistant Mycobacterium tuberculosis” (Eur J Med Chem, 2021)
Values after ≈ are worked out from the molar mass of the structure shown. Active and inactive are the calls of the source. The rule behind the calls is not given here.

How the values were obtained:
[1] = tested on: Mycobacteroides chelonae; test: Antimycobacterial activity against Mycobacterium chelonae ATCC 35752 assessed as visible growth inhibition incubated for 16 to 18 hrs; type: functional, organism-based; conditions: time 16-18 hrs
[2] = tested on: Mycobacteroides abscessus; test: Antimycobacterial activity against Mycobacterium abscessus ATCC 19977 assessed as visible growth inhibition incubated for 16 to 18 hrs; type: functional, organism-based; conditions: time 16-18 hrs
[3] = tested on: Mycobacterium tuberculosis; test: Antitubercular activity against Mycobacterium tuberculosis H37Rv assessed as bacterial growth inhibition after 7 days by broth microdilution assay; type: functional; conditions: 168 h, dose 0.03-64 µg/ml, time 7 day
Outline: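 Compounds were tested in broth microdilution from 64 downward, incubated 37 °C for 7 days, then resazurin (PrestoBlue) added. MIC is the lowest concentration preventing the blue-to-pink change, run in triplicate, reporting the value obtained at least twice of three.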

[4] = Cytotoxicity against African green monkey vero cells assessed as reduction in cell viability measured after 72 hrs by MTT assay; type: cell-based; conditions: chlorocebus sabaeus
Outline: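 Vero cells seeded at ~10³ cells/well and grown 24 h at 37 °C, 5% CO₂, then exposed to compound (100 to 5 mg/l) for 72 h. MTT was added […] for 4 h and formazan dissolved in DMSO. CC50 is the lowest concentration giving 50% viability reduction. Doxorubicin was the positive control, run in triplicate.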

[5] = Selectivity index, ratio of CC50 for African green monkey Vero cells to MIC for Antitubercular activity against Mycobacterium tuberculosis H37Rv; type: toxicity; conditions: read-out: Selectivity Index
Outline: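 Selectivity index calculated as Vero CC50 (MTT, 72 h) divided by the H37Rv MIC from the resazurin broth microdilution assay.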

[6] = tested on: Mycolicibacterium fortuitum; test: Antimycobacterial activity against Mycobacterium fortuitum ATCC 6841 assessed as visible growth inhibition incubated for 16 to 18 hrs; type: functional, organism-based; conditions: time 16-18 hrs
[7] = tested on: Mycobacterium tuberculosis; test: Antimycobacterial activity against Mycobacterium tuberculosis H37Rv ATCC 27294 assessed as reduction in bacterial growth incubated for […] by broth microdilution assay; type: functional

SMILES	Activity [1]	Activity [2]	MIC [3] [µg/mL]	CC50 at 72 h [4] [µg/mL]	selectivity ratio [5]	Activity [6]	MIC90 [3] [µg/mL]	MIC [7] [µg/mL]
COC(=O)c1cc(-c2cccc(NC(=O)c3ccc(/C=C/C(=O)c4cccc(C(F)(F)F)c4)cc3)c2)on1	inactive	inactive	1 (≈ 1.92 µM)	> 20	> 20	inactive		
COC(=O)c1cc(-c2cccc(NC(=O)c3ccc(/C=C/C(=O)c4cccnc4)cc3)c2)on1	inactive	inactive	64 (≈ 141 µM)			inactive		
COC(=O)c1cc(-c2cccc(NC(=O)c3ccc(/C=C/C(=O)c4ccccc4)cc3)c2)on1	inactive	inactive	1 (≈ 2.21 µM)	> 50	> 50	inactive		
COC(=O)c1cc(-c2cccc(NC(=O)c3ccc(/C=C/C(=O)c4ccc(OC)c([N+](=O)[O-])c4)cc3)c2)on1	inactive	inactive	1 (≈ 1.9 µM)	> 40	> 40	inactive		
CCOC(=O)c1cc(-c2cccc(OCc3cccc(C(F)(F)F)c3)c2)on1			0.23 (≈ 0.588 µM)					
COC(=O)c1cc(-c2cccc(NC(=O)c3ccc(/C=C/C(=O)c4ccc(F)cc4)cc3)c2)on1	inactive	inactive	4 (≈ 8.5 µM)	> 20	> 5	inactive		
COC(=O)c1cc(-c2cccc(NC(=O)c3ccc(/C=C/C(=O)c4ccc(OC)cc4)cc3)c2)on1	inactive	inactive	4 (≈ 8.29 µM)	> 10	> 2.5	inactive		
COC(=O)c1cc(-c2cccc(NC(=O)c3ccc(/C=C/C(=O)c4ccc(OC)c(OC)c4)cc3)c2)on1	inactive	inactive	1 (≈ 1.95 µM)	> 50	> 50	inactive		
Cc1ccc(Nc2nc(-c3cc(C(=O)Nc4ccccn4)no3)c(C)s2)cc1							0.06 (≈ 0.153 µM)	
O=C(/C=C/c1ccc(-n2ccnc2)cc1)c1ccc(OCc2cc(F)ccc2F)cc1			0.78 (≈ 1.87 µM)					
O=C(/C=C/c1ccc([N+](=O)[O-])o1)c1ccc(N2CCCCC2)cc1			0.06 (≈ 0.184 µM)					
NNC(=O)c1ccncc1 [ISONIAZID]			0.03 (≈ 0.219 µM)					0.03 (≈ 0.219 µM)
COC(=O)c1cc(-c2cccc(NC(=O)c3ccc(OCc4ccc(Cl)cc4)cc3)c2)on1	inactive	inactive	1 (≈ 2.16 µM)	> 80	> 80	inactive		
CCOC(=O)c1cc(/C=C/c2c(Cl)cncc2Cl)on1			0.18 (≈ 0.575 µM)					0.5 (≈ 1.6 µM)
COC(=O)c1cc(-c2cccc(NC(=O)c3ccc(/C=C/C(=O)c4ccc5c(c4)OCO5)cc3)c2)on1	inactive	inactive	2 (≈ 4.03 µM)	> 40	> 20	inactive		
COC(=O)[C@H](NC(=O)c1cc(COc2ccc3sc(C)nc3c2)on1)c1ccccc1			0.61 (≈ 1.39 µM)					
CC(C)Cc1ccc(C(=O)/C=C/c2ccc(C(=O)O)cc2)cc1			32 (≈ 104 µM)	< 10	< 10			
COC(=O)c1cc(-c2cccc(NC(=O)c3ccc(/C=C/C(=O)c4ccc(Br)cc4)cc3)c2)on1	inactive	inactive	1 (≈ 1.88 µM)	> 20	> 2	inactive		
COC(=O)c1cc(-c2cccc(NC(=O)c3ccc(/C=C/C(=O)c4ccc(O)cc4)cc3)c2)on1	inactive	inactive	> 64			inactive		
COC(=O)c1cc(-c2cccc(NC(=O)c3ccc(/C=C/C(=O)c4cccc(OC)c4)cc3)c2)on1	inactive	inactive	2 (≈ 4.15 µM)	> 100	> 50	inactive		
COC(=O)c1cc(-c2cccc(NC(=O)c3ccc(/C=C/C(=O)c4ccc(C)c(F)c4)cc3)c2)on1	inactive	inactive	2 (≈ 4.13 µM)	> 50	> 25	inactive		
CCCOc1ccc(C(=O)/C=C/c2ccc(C(=O)O)cc2)cc1			32 (≈ 103 µM)	< 10	< 10			

SMILES	Activity [1]	Activity [2]	MIC [3] [µg/mL]	CC50 at 72 h [4] [µg/mL]	selectivity ratio [5]	Activity [6]	MIC90 [3] [µg/mL]	MIC [7] [µg/mL]
COC(=O)c1cc(-c2cccc(NC(=O)c3ccc(/C=C/C(=O)c4cccc([N+](=O)[O-])c4)cc3)c2)on1	inactive	inactive	2 (≈ 4.02 µM)	> 40	> 20	inactive		
COC(=O)c1cc(-c2cccc(NC(=O)c3ccc(/C=C/C(=O)c4ccc([N+](=O)[O-])cc4)cc3)c2)on1	inactive	inactive	2 (≈ 4.02 µM)	> 20	> 10	inactive		
COC(=O)c1cc(-c2cccc(NC(=O)c3ccc(/C=C/C(=O)c4cccc(Br)c4)cc3)c2)on1	inactive	inactive	4 (≈ 7.53 µM)	> 100	> 25	inactive		
COc1ccc(OC)c(/C=C/C(=O)c2ccc(Nc3ccnc4cc(Cl)ccc34)cc2)c1			3.12 (≈ 7.01 µM)					
O=C(O)c1ccc(C(=O)/C=C/c2ccc3ccccc3c2)cc1			0.5 (≈ 1.65 µM)					
COC(=O)c1cc(-c2cccc(NC(=O)c3ccc(/C=C/C(=O)c4cccc(F)c4)cc3)c2)on1	inactive	inactive	2 (≈ 4.25 µM)	> 40	> 20	inactive		
COC(=O)c1cc(-c2cccc(NC(=O)c3ccc(/C=C/C(=O)c4cc(F)ccc4F)cc3)c2)on1	inactive	inactive	1 (≈ 2.05 µM)	> 40	> 40	inactive		
CCOC(=O)c1cc(COc2cc(C(F)(F)F)nc3cc(C(F)(F)F)cc(C(F)(F)F)c23)on1			0.39 (≈ 0.776 µM)					
CN[C@@H]1[C@H](O[C@H]2[C@H](O[C@H]3[C@H](O)[C@@H](O)[C@H](N=C(N)N)[C@@H](O)[C@@H]3N=C(N)N)O[C@@H](C)[C@]2(O)C=O)O[C@@H](CO)[C@H](O)[C@H]1O [STREPTOMYCIN]			0.5 (≈ 0.86 µM)					2 (≈ 3.44 µM)
COC(=O)c1cc(-c2cccc(NC(=O)/C=C/c3ccc(Cl)cc3)c2)on1	inactive	inactive	2 (≈ 5.22 µM)			inactive		
O=C(/C=C/c1c[nH]c2ccccc12)c1cccs1			49.9 (≈ 197 µM)					
COC(=O)c1cc(-c2cccc(NC(=O)c3ccc(/C=C/C(=O)c4cccs4)cc3)c2)on1	inactive	inactive	32 (≈ 69.8 µM)			inactive		
COC(=O)c1cc(-c2cccc(NC(=O)c3ccc(/C=C/C(=O)c4ccccc4O)cc3)c2)on1	inactive	inactive	16 (≈ 34.2 µM)			inactive		
CCOC(=O)c1nnn(-c2cccc(NC(=O)c3ccc(/C=C/C(=O)c4ccc(Cl)cc4)cc3)c2)c1C		inactive	> 64					
COC(=O)c1cc(-c2cccc(NC(=O)c3ccc(/C=C/C(=O)c4ccccc4OC)cc3)c2)on1	inactive	inactive	1 (≈ 2.07 µM)	> 40	> 40	inactive		
COC(=O)c1cc(-c2cccc(NC(=O)c3ccc(/C=C/C(=O)c4ccccc4Br)cc3)c2)on1	inactive	inactive	1 (≈ 1.88 µM)	> 40	> 40	inactive		
COC(=O)c1cc(-c2cccc(NC(=O)c3ccc(/C=C/C(=O)c4ccc(C)c([N+](=O)[O-])c4)cc3)c2)on1	inactive	inactive	4 (≈ 7.82 µM)	> 80	> 20	inactive		
COC(=O)c1cc(-c2cccc(NC(=O)c3ccc(/C=C/C(=O)c4cc(OC)c(OC)c(OC)c4)cc3)c2)on1	inactive	inactive	1 (≈ 1.84 µM)	> 50	> 50	inactive		
COC(=O)c1cc(-c2cccc(NC(=O)c3ccc(C4OC4C(=O)c4ccc(Cl)cc4)cc3)c2)on1 (stereo not drawn)	inactive	inactive	4 (≈ 7.95 µM)	> 20	> 5	inactive		
CCOC(=O)c1cc(-c2cccc(NC(=O)c3cccc(C(F)(F)F)c3)c2)on1			64 (≈ 158 µM)					
O=C(O)c1ccc(/C=C/C(=O)c2ccc(Cl)cc2)cc1			4 (≈ 14 µM)	< 10	< 10			
